Assay results: ChEMBL document CHEMBL1629675, “Novel inhibitor of Plasmodium histone deacetylase that cures P. berghei-infected mice” (Antimicrob Agents Chemother, 2009)
Activity calls are given as the source filed them. No cut-off for these calls is given here.

Tests used:
Plasmodium falciparum [1] = experiment: Inhibition of HDAC in Plasmodium falciparum 3D7 by fluorescent activity assay; assay type: organism-based
Histone deacetylase = experiment: Inhibition of human HDAC in HeLa cells by fluorescent activity assay; assay type: cell-based
Plasmodium falciparum [2] = experiment: Antimalarial activity against Plasmodium falciparum 7G8 assessed as parasite growth inhibition after 48 hrs by standard growth inhibition assay; assay type: functional, organism-based
Plasmodium falciparum [3] = experiment: Antimalarial activity against sPlasmodium falciparum VS/1 assessed as parasite growth inhibition after 48 hrs by standard growth inhibition assay; assay type: functional
Plasmodium falciparum [4] = experiment: Antimalarial activity against Plasmodium falciparum 3D7 trophozoites assessed as parasite growth inhibition at […] nM measured at end of the experiment by standard growth inhibition assay; assay type: functional
Plasmodium falciparum [5] = experiment: Antimalarial activity against Plasmodium falciparum 3D7 schizonts assessed as parasite growth inhibition at […] nM measured at end of the experiment by standard growth inhibition assay; assay type: functional
Plasmodium falciparum [6] = experiment: Antimalarial activity against Plasmodium falciparum 3D7 rings assessed as parasite growth inhibition at […] nM measured at end of the experiment by standard growth inhibition assay; assay type: functional
Mus musculus [7] = experiment: Toxicity in ICR mouse assessed as death after 5 days at 0.5 to 100 mg/kg, iv once daily; assay type: organism-based; design: dose 0.5-100 mg/kg, route intravenous; settings: in vivo, 120 h
Mus musculus [8] = experiment: Toxicity in ICR mouse assessed as death after 14 days at 5 to 100 mg/kg, iv once daily; assay type: organism-based; design: dose 5-100 mg/kg, route intravenous; settings: in vivo, 336 h
Mus musculus [9] = experiment: Toxicity in ICR mouse assessed as clinical signs of distress after 5 days at 0.5 to 100 mg/kg, iv once daily; assay type: organism-based; design: dose 0.5-100 mg/kg, route intravenous; settings: in vivo, 120 h
Mus musculus [10] = experiment: Toxicity in ICR mouse assessed as clinical signs of distress after 14 days at 5 to 100 mg/kg, iv once daily; assay type: organism-based; design: dose 5-100 mg/kg, route intravenous; settings: in vivo, 336 h
Mus musculus [11] = experiment: Toxicity in ICR mouse assessed as mild increase in erythroid mass after 5 days at 0.5 to 50 mg/kg, iv once daily; assay type: organism-based, Erythrocyte; design: dose 0.5-50 mg/kg, route intravenous; settings: in vivo, 120 h
Mus musculus [12] = experiment: Toxicity in ICR mouse assessed as mild increase in erythroid mass after 14 days at 5 to 50 mg/kg, iv once daily; assay type: organism-based, Erythrocyte; design: dose 5-50 mg/kg, route intravenous; settings: in vivo, 336 h
Mus musculus [13] = experiment: Toxicity in ICR mouse assessed as moderate increase in erythroid mass after 5 days at 0.5 to 100 mg/kg, iv once daily; assay type: organism-based, Erythrocyte; design: dose 0.5-100 mg/kg, route intravenous; settings: in vivo, 120 h
Mus musculus [14] = experiment: Toxicity in ICR mouse assessed as moderate increase in erythroid mass after 14 days at 5 to 50 mg/kg, iv once daily; assay type: organism-based, Erythrocyte; design: dose 5-50 mg/kg, route intravenous; settings: in vivo, 336 h
Mus musculus [15] = experiment: Toxicity in ICR mouse assessed as severe increase in erythroid mass after 5 days at 0.5 to 100 mg/kg, iv once daily; assay type: organism-based, Erythrocyte; design: dose 0.5-100 mg/kg, route intravenous; settings: in vivo, 120 h
Mus musculus [16] = experiment: Toxicity in ICR mouse assessed as severe increase in erythroid mass after 14 days at 5 to 100 mg/kg, iv once daily; assay type: organism-based, Erythrocyte; design: dose 5-100 mg/kg, route intravenous; settings: in vivo, 336 h
Plasmodium berghei [17] = experiment: Antimalarial activity against Plasmodium berghei infected in iv dosed mouse assessed as decrease in parasites in blood; assay type: functional, organism-based; settings: in the assay text read “ip dosed” for “iv dosed”
Summary of the method: (§1)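 ICR mice (five per group) infected intraperitoneally with 10^6 P. berghei NK56 parasites from a donor mouse, then dosed intraperitoneally with 0, 0.05, 0.5, 5 or 50 mg/kg/day split into two doses for 4 days. Parasitemia was read from Giemsa-stained tail-blood thin smears on day 4 (1,500 cells, two microscopists), with Sybr green confirming negative slides. Parasitemia and hematocrit were taken every 4 days over 6 weeks.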

Plasmodium berghei [18] = experiment: Antimalarial activity against Plasmodium berghei infected in mouse assessed as mouse survival days at 0.5 mg/kg, […] as splited dose measured on day 4 relative to control; assay type: functional
Summary of the method: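 P. berghei NK56 blood from donor ICR mice (≥10% parasitemia), diluted in PBS; 10^6 parasites given ip to groups of five ICR mice. Treatment started simultaneously: ip, 0, 0.05, 0.5, 5 or 50 mg/kg/day in two daily doses for 4 days. Mice monitored up to 6 weeks or until death; survival counted from treatment start; paired Student t test.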

Plasmodium falciparum [19] = experiment: Antimalarial activity against Plasmodium falciparum 3D7 rings assessed as parasite growth inhibition at […] nM after 14 hrs by standard growth inhibition assay; settings: 3D7, 14 h
Plasmodium falciparum [20] = experiment: Antimalarial activity against Plasmodium falciparum 3D7 schizonts assessed as parasite growth inhibition at […] nM after 14 hrs by standard growth inhibition assay; settings: 3D7, 14 h
Plasmodium falciparum [21] = experiment: Antimalarial activity against Plasmodium falciparum 3D7 trophozoites assessed as parasite growth inhibition at […] nM after 14 hrs by standard growth inhibition assay; settings: 3D7, 14 h
Plasmodium falciparum [22] = experiment: Antimalarial activity against Plasmodium falciparum Dd2 assessed as parasite growth inhibition after 48 hrs by standard growth inhibition assay; assay type: functional, organism-based
Plasmodium falciparum [23] = experiment: Antimalarial activity against chloroquine-sensitive Plasmodium falciparum 3D7 assessed as parasite growth inhibition after 48 hrs by standard growth inhibition assay; assay type: functional, organism-based
Plasmodium falciparum [24] = experiment: Antimalarial activity against Plasmodium falciparum HB3 assessed as parasite growth inhibition after 48 hrs by standard growth inhibition assay; assay type: functional, organism-based
Plasmodium falciparum [25] = experiment: Antimalarial activity against chloroquine-resistant Plasmodium falciparum FCB1 assessed as parasite growth inhibition after 48 hrs by standard growth inhibition assay; assay type: functional, organism-based, FcB1/Columbia
Summary of the method: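 Ring-stage cultures of P. falciparum (3D7, FCB1) in RBCs, 2% hematocrit, at 1% parasitemia, incubated 48 h at 37°C in 90% N2/5% O2/5% CO2 with compound; 0.1% Me2SO control, uninfected-RBC background. Parasitemia counted by FACS on 100,000 Sybr green-stained cells; accepted only if controls grew ≥3-fold. Growth inhibition from background-corrected ratio to control. Triplicate, repeated at least twice.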

Plasmodium falciparum [26] = experiment: Antimalarial activity against Plasmodium falciparum FCR3 assessed as parasite growth inhibition after 48 hrs by standard growth inhibition assay; assay type: functional, FCR-3/Gambia
Plasmodium falciparum [27] = experiment: Antimalarial activity against Plasmodium falciparum 3D7 assessed as parasite regrowth measured after 3 days of compound withdrawal at 2.5 nM by standard growth inhibition assay; assay type: functional, organism-based
Summary of the method: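 Synchronized 3D7 cultures were exposed to 2.5 nM drug, continuously or over a limited interval, and then the drug was removed. Parasitemia was measured by FACS of Sybr green-stained cells every 12 h for 4 days. Growth inhibition was calculated against 0.1% Me2SO-treated controls. Representative of three experiments.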

Plasmodium berghei [28] = experiment: Antimalarial activity against Plasmodium berghei infected in mouse assessed as decrease in decline in hematocrit rate at 0.5 mg/kg, […] as splited dose compound with drawn on day 4 measured on day 8; assay type: functional, organism-based; design: dose 0.5 mg/kg; summary of the method: as §1
Plasmodium berghei [29] = experiment: Antimalarial activity against Plasmodium berghei infected in mouse assessed as decrease in decline in hematocrit rate at 50 mg/kg, […] as splited dose compound with drawn on day 4 measured after 6 weeks; assay type: functional, organism-based; design: dose 50 mg/kg; summary of the method: as §1
Plasmodium berghei [30] = experiment: Antimalarial activity against Plasmodium berghei infected in mouse assessed as decrease in parasites in blood at 0.05 mg/kg, ip administered as splited dose measured on day 4
Plasmodium berghei [31] = experiment: Antimalarial activity against Plasmodium berghei infected in mouse assessed as decrease in parasites in blood at 5 mg/kg, ip administered as splited dose measured on day 4 relative to control
Plasmodium berghei [32] = experiment: Antimalarial activity against Plasmodium berghei infected in mouse assessed as decrease in parasites in blood at 0.5 mg/kg, ip administered as splited dose measured on day 4 relative to control
Plasmodium berghei [33] = experiment: Antimalarial activity against Plasmodium berghei infected in mouse assessed as decrease in parasites in blood at 5 mg/kg, ip administered as splited dose compound with drawn on day 4 measured on day 20
Plasmodium berghei [34] = experiment: Antimalarial activity against Plasmodium berghei infected in mouse assessed as decrease in parasites in blood at 0.5 mg/kg, ip administered as splited dose compound with drawn on day 4 measured on day 8
Plasmodium berghei [35] = experiment: Antimalarial activity against Plasmodium berghei infected in mouse assessed as decrease in parasites in blood at 50 mg/kg, ip administered as splited dose compound with drawn on day 4 measured after 6 weeks
[36] = Plasmodium falciparum, 7G8, 48 h
[37] = Plasmodium falciparum, Dd2, 48 h
[38] = Plasmodium falciparum, 3D7, 48 h
[39] = Plasmodium falciparum, HB3, 48 h
[40] = Plasmodium falciparum, VS/1, 48 h
[41] = Plasmodium falciparum, FcB1/Columbia, 48 h
[42] = Plasmodium falciparum, FCR-3/Gambia, 48 h

Nc1cccc(-c2csc(NC(=O)CCCCCCC(=O)NO)n2)c1 [listing 1 of 2 here]
IC50 (Plasmodium falciparum [1]): 0.23 nM
IC50 (Histone deacetylase): 3.9 nM
IC50 (Plasmodium falciparum [2]): 0.4 nM
IC50 (Plasmodium falciparum [3]): 1 nM
inhibition at 0.00125 µM (Plasmodium falciparum [4]): 25%
inhibition at 0.00125 µM (Plasmodium falciparum [5]): 20%
inhibition at 0.00125 µM (Plasmodium falciparum [6]): < 5%
Activity (Mus musculus [7]): Non-toxic
Activity (Mus musculus [8]): Non-toxic
Activity (Mus musculus [9]): Non-toxic
Activity (Mus musculus [10]): Non-toxic
Activity (Mus musculus [11]): Non-toxic
Activity (Mus musculus [12]): Non-toxic
Activity (Mus musculus [13]): Non-toxic
Activity (Mus musculus [14]): Non-toxic
Activity (Mus musculus [15]): Non-toxic
Activity (Mus musculus [16]): Non-toxic
IC50 (Plasmodium berghei [17]): 0.5 mg/kg/day
Survival (Plasmodium berghei [18]): 23.6 days
inhibition at 0.00125 µM (Plasmodium falciparum [19]): 15%
inhibition at 0.00125 µM (Plasmodium falciparum [20]): 25%
inhibition at 0.00125 µM (Plasmodium falciparum [21]): 35%

O=C(CCCCCCC(=O)Nc1nc(-c2ccccc2)cs1)NO
IC50 (Plasmodium falciparum [1]; Plasmodium falciparum, 3D7): 30 nM
IC50 (Histone deacetylase): 6.6 nM
IC50 (Plasmodium falciparum [2]; [36]): 8 nM
IC50 (Plasmodium falciparum [22]; [37]): 6 nM
IC50 (Plasmodium falciparum [23]; [38]): 15 nM
IC50 (Plasmodium falciparum [24]; [39]): 7 nM
IC50 (Plasmodium falciparum [3]; [40]): 6 nM
IC50 (Plasmodium falciparum [25]; [41]): 6 nM

O=C(CCCCCCC(=O)Nc1ccc(-c2ccccc2)cc1)NO
IC50 (Plasmodium falciparum [1]; Plasmodium falciparum, 3D7): 60 nM
IC50 (Plasmodium falciparum [2]; [36]): 100 nM
IC50 (Plasmodium falciparum [22]; [37]): 85 nM
IC50 (Plasmodium falciparum [26]; [42]): 115 nM
IC50 (Plasmodium falciparum [23]; [38]): 129 nM
IC50 (Plasmodium falciparum [24]; [39]): 110 nM
IC50 (Plasmodium falciparum [3]; [40]): 115 nM
IC50 (Plasmodium falciparum [25]; [41]): 80 nM

Nc1cccc(-c2csc(NC(=O)CCCCCCC(=O)NO)n2)c1 [listing 2 of 2 here]
Activity (Plasmodium falciparum [27]): Active
Activity (Plasmodium berghei [28]): Active
Activity (Plasmodium berghei [29]): Active
Activity (Plasmodium berghei [30]): inactive
Activity (Plasmodium berghei [31]): Active
Activity (Plasmodium berghei [32]): Active
Activity (Plasmodium berghei [33]): inactive
Activity (Plasmodium berghei [34]): inactive
Activity (Plasmodium berghei [35]): Active

O=C(CCCCCC(=O)Nc1cccc2cccnc12)NS
IC50 (Plasmodium falciparum [1]; Plasmodium falciparum, 3D7): 4560 nM
IC50 (Histone deacetylase): 44 nM
IC50 (Plasmodium falciparum [2]; [36]): 5550 nM
IC50 (Plasmodium falciparum [22]; [37]): 7550 nM
IC50 (Plasmodium falciparum [26]; [42]): 6750 nM
IC50 (Plasmodium falciparum [23]; [38]): 9750 nM
IC50 (Plasmodium falciparum [24]; [39]): 8990 nM
IC50 (Plasmodium falciparum [3]; [40]): 9910 nM
IC50 (Plasmodium falciparum [25]; [41]): 6780 nM

O=C(CCCCCCC(=O)NC12CC3CC(CC(C3)C1)C2)NO
IC50 (Plasmodium falciparum [1]; Plasmodium falciparum, 3D7): 658 nM
IC50 (Histone deacetylase): 420 nM
IC50 (Plasmodium falciparum [2]; [36]): 10000 nM
IC50 (Plasmodium falciparum [26]; [42]): 9580 nM
IC50 (Plasmodium falciparum [23]; [38]): 11000 nM
IC50 (Plasmodium falciparum [24]; [39]): 9550 nM
IC50 (Plasmodium falciparum [3]; [40]): 8120 nM
IC50 (Plasmodium falciparum [25]; [41]): 6550 nM

N[C@@H](Cc1ccccc1)C(=O)Nc1ccccc1-c1ccc(NC(=O)CCCCCCC(=O)NO)cc1
IC50 (Plasmodium falciparum [1]; Plasmodium falciparum, 3D7): 449 nM
IC50 (Plasmodium falciparum [2]; [36]): 160 nM
IC50 (Plasmodium falciparum [22]; [37]): 170 nM
IC50 (Plasmodium falciparum [26]; [42]): 150 nM
IC50 (Plasmodium falciparum [23]; [38]): 220 nM
IC50 (Plasmodium falciparum [24]; [39]): 180 nM
IC50 (Plasmodium falciparum [3]; [40]): 175 nM
IC50 (Plasmodium falciparum [25]; [41]): 95 nM

Cl.Nc1cccc(-c2csc(NC(=O)CCCCCCC(=O)NO)n2)c1
IC50 (Plasmodium falciparum [1]): 50 nM
IC50 (Histone deacetylase): 7.6 nM
IC50 (Plasmodium falciparum [2]): 10 nM
IC50 (Plasmodium falciparum [22]): 12 nM
IC50 (Plasmodium falciparum [26]): 22 nM
IC50 (Plasmodium falciparum [23]): 30 nM
IC50 (Plasmodium falciparum [24]): 20 nM
IC50 (Plasmodium falciparum [3]): 23 nM
IC50 (Plasmodium falciparum [25]): 15 nM
